Assay outcomes: PubChem BioAssay, Sanford-Burnham Center for Chemical Genomics
UPR CHOP act – apoptotic UPR (CHOP) activation; CHO-CHOP luciferase reporter, luminescence; percent of tunicamycin response over DMSO baseline; activation, % at 10 µM; 0.34% of 330,000 active; AID 449763;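 active = at 10 µM dose, activation of 40% or more, normalized to positive control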;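 note: 100% = tunicamycin at 10 µg/mL and 0% = DMSO alone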
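System: CHO-CHOP luciferase reporter cell line | Buffer or medium: F12 medium containing 10% fetal bovine serum | Doses: One dose, 10 µM in 0.5% DMSO | Times: 6 h compound exposure at 37 °C after overnight seeding | Signal: Luciferase luminescence | Read-out: % activation vs tunicamycin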
UBC13 inh – human UBC13 polyubiquitination inhibition; P61088; UBC13 polyubiquitin chain formation, TR-FRET; inhibition, % at 20 µM; 0.47% of 330,000 active; AID 485273; in the data active = inhibition above about 45%, passing the limit was not always enough
Target sequence (P61088 whole entry, looked up): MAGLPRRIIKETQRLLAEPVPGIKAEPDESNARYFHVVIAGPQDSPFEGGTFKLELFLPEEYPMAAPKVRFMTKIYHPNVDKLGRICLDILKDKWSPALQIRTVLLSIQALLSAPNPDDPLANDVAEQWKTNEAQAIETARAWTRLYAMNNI
Apaf1 inhib – inhibitors of human Apaf-1 apoptosome. reconstituted apoptosome caspase-3 activity, DEVD-Rh110 fluorescence. inhibition, % at 20 µM. 0.71% of 330,000 active. AID 489030; active = inhibition of at least 40% at 20 µM;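 note: plate controls were DMSO wells for no effect and DEVD-CHO caspase inhibitor wells for full effect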
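Material: biochemical Apaf-1 apoptosome reconstitution. Medium: Hepes buffer, pH 7.5. Also added: cytochrome c activation, bis-DEVD rhodamine 110 substrate. Timing: 30 min compound preincubation, 50 min activation, room temperature. Measured by: rhodamine 110 fluorescence at Ex 480/Em 540 nm.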
Mdm2 MdmX PPI – human Mdm2/MdmX binding inhibition; 3% of 330,000 active; AID 485346; O15151+Q00987; inhibition, % at 8 µM; SaOS-2 split-luciferase Mdm2/MdmX complementation, luminescence;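 active = inhibition of at least 50% at 8 µM in the primary screen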
XBP1 UPR activ – adaptive UPR (XBP1) activation; activation, % at 20 µM; CHO-XBP1 luciferase reporter, IRE1-XBP1 UPR activation, luminescence; percent of tunicamycin response, DMSO as zero; 0.33% of 330,000 active; AID 463104;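 active = versus positive control, 20 µM dose yields 30% or more activation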;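 note: 100% = tunicamycin at 10 µg/mL and 0% = DMSO only wells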
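incubation = overnight seeding at 37 °C, 6 h compound treatment at 37 °C | assay system = CHO-XBP1 cells stably carrying IRE1-XBP1-driven luciferase reporter | input = 1000 cells per well | detection = luciferase luminescence | dosing = single point, 20 µM final compound, 1% DMSO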
UPR CHOP confirm – apoptotic UPR (CHOP) activation, confirmed | shares compounds with UPR CHOP act | CHO-CHOP cells, CHOP-luciferase reporter luminescence; percent of tunicamycin response, DMSO as zero | activation, % at 10 µM | 64% of 1,000 active; in the data active = activation above about 33%;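 note: 0% = DMSO wells and 100% = tunicamycin 10 µg/mL wells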
* hit, by the source's call. Sampled rows, rich in hits. Any-hit rate of the full collection: about 4.1%.

What do the screens show for `O=C(NC1CCCC1)C(c1ccc(F)cc1)N(Cc1ccc(F)cc1)C(=O)CCl` (stereo unspecified)?
UPR CHOP act: 48*; UBC13 inh: -15; Apaf1 inhib: 0; Mdm2 MdmX PPI: 17; XBP1 UPR activ: -1; UPR CHOP confirm: 93*

What do the screens show for `COc1ccccc1NC(=O)c1cnc(SCC(=O)NCC2CCCO2)n(C)c1=O` (stereo unspecified)?
UPR CHOP act: 57*; UBC13 inh: 31; Apaf1 inhib: 4; Mdm2 MdmX PPI: -15; XBP1 UPR activ: -2; UPR CHOP confirm: 34*

What do the screens show for `O=C(/C=C\c1ccccc1OC(=O)c1ccccc1F)c1cc2ccccc2o1`?
UPR CHOP act: 55*; UBC13 inh: 7; Apaf1 inhib: 3; Mdm2 MdmX PPI: -17; XBP1 UPR activ: 12; UPR CHOP confirm: 287*

How did Oc1ccc(-c2nc(-c3ccc(O)c(O)c3)cs2)cc1 do in these assays?
UPR CHOP act: 146*; UBC13 inh: 2; Apaf1 inhib: -1; Mdm2 MdmX PPI: 12; XBP1 UPR activ: 9; UPR CHOP confirm: 96*

Results for COc1ccc(-n2c(N)c(C(=O)NCc3ccco3)c3nc4ccccc4nc32)cc1 ?
UPR CHOP act: 4; UBC13 inh: -26; Apaf1 inhib: 16; Mdm2 MdmX PPI: 27; XBP1 UPR activ: -1

How did Oc1ccc(-c2cn3c(n2)SCC3)cc1O do in these assays?
UPR CHOP act: 52*; UBC13 inh: 5; Apaf1 inhib: -4; Mdm2 MdmX PPI: 4; XBP1 UPR activ: 0; UPR CHOP confirm: 2

Results for [O-][n+]1c(/C=C/c2ccccc2)ccc2ccccc21 ?
UPR CHOP act: 127*; UBC13 inh: 8; Apaf1 inhib: 18; Mdm2 MdmX PPI: 19; XBP1 UPR activ: 2; UPR CHOP confirm: -5

What do the screens show for `CC1CN(C(=O)CCN2C(=O)c3ccccc3C2=O)CC(C)O1` (stereo unspecified)?
UPR CHOP act: -1; UBC13 inh: 1; Apaf1 inhib: 7; Mdm2 MdmX PPI: 20; XBP1 UPR activ: -2

What do the screens show for `Cc1nc([N+](=O)[O-])c(Br)n1CC(=O)c1ccc(Cl)cc1`?
UPR CHOP act: 58*; UBC13 inh: -6; Apaf1 inhib: -1; Mdm2 MdmX PPI: 36; XBP1 UPR activ: -6; UPR CHOP confirm: 60*

How did CC(=O)C(=Cc1ccc(C(=O)O)cc1)C(C)=O do in these assays?
UPR CHOP act: -1; UBC13 inh: -2; Apaf1 inhib: 16; Mdm2 MdmX PPI: 1; XBP1 UPR activ: 2

What do the screens show for `COc1cccc(COC(=O)c2nn(-c3ccccc3)nc2N)c1`?
UPR CHOP act: 0; UBC13 inh: 7; Apaf1 inhib: 0; Mdm2 MdmX PPI: -33; XBP1 UPR activ: -1

Results for COCCn1c(SCC(=O)Nc2cc(C)on2)nnc1C(C)C ?
UPR CHOP act: 1; UBC13 inh: 7; Apaf1 inhib: -1; Mdm2 MdmX PPI: 3; XBP1 UPR activ: 2

What do the screens show for `COc1ccc(C(=O)c2ccc(Cl)cc2)cc1`?
UPR CHOP act: 8; UBC13 inh: 28; Apaf1 inhib: 4; Mdm2 MdmX PPI: 3; XBP1 UPR activ: 4

What do the screens show for `O=C1C2CC=CCC2C(=O)N1c1ccc(NCCc2ccc(Cl)cc2)c([N+](=O)[O-])c1` (stereo unspecified)?
UPR CHOP act: 46*; UBC13 inh: -8; Apaf1 inhib: 5; Mdm2 MdmX PPI: 19; XBP1 UPR activ: -2; UPR CHOP confirm: -2

How did Cc1ccc(Sc2nc3ccc(C)cn3c(=O)c2/C=N/O)cc1 do in these assays?
UPR CHOP act: 52*; UBC13 inh: -5; Apaf1 inhib: 9; Mdm2 MdmX PPI: 48; XBP1 UPR activ: 10; UPR CHOP confirm: 0

Results for COc1ccc(-c2nc(-c3ccccc3)nc(Cl)c2C#N)cc1 ?
UPR CHOP act: 81*; UBC13 inh: 20; Apaf1 inhib: 5; Mdm2 MdmX PPI: -1; XBP1 UPR activ: 72*; UPR CHOP confirm: 33*

Results for Cc1ccc(C(=O)NN2C(=O)C3C(C2=O)C2C=CC3C23CC3)cc1 (stereo unspecified) ?
UPR CHOP act: 2; UBC13 inh: -5; Apaf1 inhib: -6; Mdm2 MdmX PPI: 16; XBP1 UPR activ: -5

What do the screens show for `Cn1c(SCC(=O)Nc2ccc(N3CCOCC3)c(Cl)c2)nnc1C(O)c1ccccc1` (stereo unspecified)?
UPR CHOP act: 43*; UBC13 inh: 9; Apaf1 inhib: -12; Mdm2 MdmX PPI: 18; XBP1 UPR activ: 0; UPR CHOP confirm: -1

How did CS(=O)(=O)N1CCN(C(=O)c2cc(-c3cccnc3)nc3ccc(Cl)cc23)CC1 do in these assays?
UPR CHOP act: -1; UBC13 inh: 3; Apaf1 inhib: 5; Mdm2 MdmX PPI: -3; XBP1 UPR activ: -1

What do the screens show for `O=[N+]([O-])c1cc(-c2nnc(C34CC5CC(CC(C5)C3)C4)o2)cc([N+](=O)[O-])c1`?
UPR CHOP act: 137*; UBC13 inh: 2; Apaf1 inhib: 10; Mdm2 MdmX PPI: 10; XBP1 UPR activ: 8; UPR CHOP confirm: 20

Results for CCN1C(=O)[C@H]2[C@@H](c3ccc(-c4ccc(F)cc4)c(OC)c3)N3CCCC[C@@]3(C(=O)OC)[C@H]2C1=O ?
UPR CHOP act: 0; UBC13 inh: 3; Apaf1 inhib: 26; Mdm2 MdmX PPI: 45; XBP1 UPR activ: -4

How did O=C(/C=C/c1ccc(-c2ccccc2)o1)c1ccccc1 do in these assays?
UPR CHOP act: 93*; UBC13 inh: 20; Apaf1 inhib: 3; Mdm2 MdmX PPI: -8; XBP1 UPR activ: 16; UPR CHOP confirm: 7

What do the screens show for `c1ccc(-c2sc3ccccc3c2-c2ccc(OCCN3CCOCC3)cc2)cc1`?
UPR CHOP act: -2; UBC13 inh: 31; Apaf1 inhib: 24; Mdm2 MdmX PPI: 7; XBP1 UPR activ: -4

How did COc1ccc(C(=O)N2CCCC(C(=O)O)C2)c2ccccc12 (stereo unspecified) do in these assays?
UPR CHOP act: 4; UBC13 inh: -1; Apaf1 inhib: -8; Mdm2 MdmX PPI: 2; XBP1 UPR activ: 2

How did CCN(CC)C(=O)c1sc(N)c(C(=O)OC(C)C)c1C do in these assays?
UPR CHOP act: 0; UBC13 inh: -11; Apaf1 inhib: 6; Mdm2 MdmX PPI: 4; XBP1 UPR activ: 3

Results for Clc1ccc(-c2nnc(CSc3nnc(-c4cccs4)n3Cc3ccccc3)o2)cc1 ?
UPR CHOP act: 47*; UBC13 inh: 6; Apaf1 inhib: 17; Mdm2 MdmX PPI: 7; XBP1 UPR activ: 0; UPR CHOP confirm: -3

How did CCOc1ccc(/C=N/NC(=O)c2nnn(-c3nonc3N)c2CN2CCC(C)CC2)cc1 do in these assays?
UPR CHOP act: 4; UBC13 inh: -10; Apaf1 inhib: 25; Mdm2 MdmX PPI: 3; XBP1 UPR activ: -7
